Assay results reported in ChEMBL document CHEMBL3860076, “New inhibitors of tyrosyl-DNA phosphodiesterase I (Tdp 1) combining 7-hydroxycoumarin and monoterpenoid moieties” (Bioorg Med Chem, 2016).
pIC50: −log10 of the molar value.

Assays:
[1] = molecular target: T1, Tyrosyl-DNA phosphodiesterase 1 (Homo sapiens, UniProt Q9NUW8)
[2] = Cytotoxicity against human MCF7 cells expressing Tdp1 assessed as reduction in cell viability up to 100 uM measured after 72 hrs by MTT assay; format: toxicity, cell-based; details: mcf7, 72 h
Procedure, shortened: (§1)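 MCF-7 mammary adenocarcinoma cells, about 2000 per well, were pre-incubated for 24 h at 37 °C in IMDM (5% CO₂). They were then exposed to the coumarins over a dose series up to 100 μM. After 72 h, live cells were quantified by colorimetric MTT test. CC50 was read from the dose-response curve.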

[3] = Cytotoxicity against human MCF7 cells expressing Tdp1 assessed as reduction in cell viability measured after 72 hrs by MTT assay; format: toxicity, cell-based; details: for Activity: mcf7, 72 h
Procedure, shortened: as §1

[4] = molecular target: T1, Tyrosyl-DNA phosphodiesterase 1; experiment: Reversal of Tdp1-mediated drug resistance in human MCF7 cells assessed as camptothecin CC50 at 5 uM measured after 72 hrs by MTT assay (reference value: 1430 +/- 430 nM); format: cell-based
Procedure, shortened: (§2)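 MCF-7 cells, about 2000 per well, were pre-incubated for 24 h at 37 °C in IMDM (5% CO₂). They were then given graded camptothecin concentrations together with a fixed 5 μM coumarin. After 72 h, viable cells were measured by MTT. Camptothecin CC50 was estimated with and without the coumarin.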

[5] = Cytotoxicity against human RPMI8226 cells expressing low levels of Tdp1 assessed as reduction in cell viability up to 100 uM measured after 72 hrs by MTT assay; format: toxicity, cell-based; details: rpmi-8226, 72 h
Procedure, shortened: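 RPMI 8226 human myeloma cells were seeded at about 2000 per well and treated with the coumarins. They were incubated at 37 °C in RPMI 1640 medium (5% CO₂). Viability was measured by MTT.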

[6] = molecular target: T1, Tyrosyl-DNA phosphodiesterase 1; experiment: Reversal of Tdp1-mediated drug resistance in human MCF7 cells assessed as fold reduction in camptothecin CC50 at 5 uM measured after 72 hrs by MTT assay relative to camptothecin alone; format: cell-based
Procedure, shortened: as §2

T1 sequence (Q9NUW8 whole entry): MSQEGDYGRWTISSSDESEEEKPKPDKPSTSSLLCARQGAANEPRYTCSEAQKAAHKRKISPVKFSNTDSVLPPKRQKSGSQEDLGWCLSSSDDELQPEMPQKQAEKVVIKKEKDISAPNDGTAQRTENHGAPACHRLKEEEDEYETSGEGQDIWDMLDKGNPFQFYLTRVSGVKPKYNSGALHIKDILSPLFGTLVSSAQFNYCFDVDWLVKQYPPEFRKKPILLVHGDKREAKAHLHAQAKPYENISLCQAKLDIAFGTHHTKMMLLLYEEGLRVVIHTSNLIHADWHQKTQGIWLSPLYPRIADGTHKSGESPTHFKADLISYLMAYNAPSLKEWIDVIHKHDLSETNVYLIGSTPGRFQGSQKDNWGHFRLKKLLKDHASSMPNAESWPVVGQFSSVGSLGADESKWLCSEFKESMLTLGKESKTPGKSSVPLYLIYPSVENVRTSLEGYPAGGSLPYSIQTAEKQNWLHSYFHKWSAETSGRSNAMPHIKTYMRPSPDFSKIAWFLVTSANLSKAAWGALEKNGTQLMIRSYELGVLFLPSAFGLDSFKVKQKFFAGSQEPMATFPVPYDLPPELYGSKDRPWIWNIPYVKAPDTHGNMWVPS

| SMILES | pIC50 [1] | Activity [2] | Activity [3] | CC50 [4] [nM] | Activity [5] | fold change (FC) [6] | CC50 at 72 h ([3]; MCF7 cells expressing Tdp1) [nM] |
| --- | --- | --- | --- | --- | --- | --- | --- |
| CC1(C)[C@H]2CC=C(COc3ccc4c5c(c(=O)oc4c3)CCCC5)[C@@H]1C2 | 5.91 | Non-Toxic |  |  |  |  |  |
| COc1cc(COc2ccc3c4c(c(=O)oc3c2)CCCC4)cc(OC)c1OC | < 5.00 |  |  |  |  |  |  |
| CC1(C)[C@H]2CC=C(CCOc3ccc4c5c(c(=O)oc4c3)CCC5)[C@@H]1C2 | 5.96 |  | Dose-dependent effect |  |  |  |  |
| COc1cccc(COc2ccc3c(C)cc(=O)oc3c2)c1 | < 5.00 |  |  |  |  |  |  |
| CC1(C)[C@H]2CC=C(COc3ccc4c5c(c(=O)oc4c3)CCC5)[C@@H]1C2 | 5.86 | Non-Toxic |  | 330 |  |  |  |
| CC1(C)[C@H]2CC=C(CCOc3ccc4c5c(c(=O)oc4c3)CCCC5)[C@@H]1C2 | 5.84 |  | Dose-dependent effect | 2300 |  |  |  |
| COc1cc(COc2ccc3c(C)cc(=O)oc3c2)cc(OC)c1OC | < 5.00 |  |  |  |  |  |  |
| CC1(C)[C@@H]2CC=C(COc3ccc4c5c(c(=O)oc4c3)CCCC5)[C@H]1C2 | 5.92 | Non-Toxic |  | 410 | Non-Toxic |  |  |
| COc1cc(COc2ccc3c4c(c(=O)oc3c2)CCC4)cc(OC)c1OC | < 5.00 |  |  |  |  |  |  |
| COc1cccc(COc2ccc3c4c(c(=O)oc3c2)CCCC4)c1 | 5.31 |  |  |  |  |  |  |
| CC1(C)[C@@H]2CC=C(COc3ccc4c5c(c(=O)oc4c3)CCC5)[C@H]1C2 | 6.17 |  |  | 180 | Non-Toxic | 8 | > 100000 |
| Cc1cc(=O)oc2cc(OCC3=CC[C@@H]4C[C@H]3C4(C)C)ccc12 | 5.37 |  | Toxic | 320 | Non-Toxic |  |  |
| Cc1cc(=O)oc2cc(OCC3=CC[C@H]4C[C@@H]3C4(C)C)ccc12 | 5.81 |  | Toxic | 340 | Non-Toxic |  |  |
